Active and inactive are the calls of the source. No cut-off for these calls is given here.
Key:
[1] = molecular target: Androgen receptor (Homo sapiens) (UniProt P10275); assay: In vivo induction of androgen receptor degradation in human VCaP cells xenografted in CB17 SCID mouse assessed as reduction in AR protein level at 12.5 mg/kg, po measured after 24 hrs by Western blotting analysis; set-up: scale not given: the % may be the effect or the level left
[2] = Metabolic stability in rat hepatocytes assessed as half life at 1 uM measured upto 120 mins in presence of NADPH by LC-MS/MS analysis; format: ADME, cell-based, Hepatocyte; details: 2 h
Cytochrome P450 3A4 = Cytochrome P450 3A4 (Homo sapiens, UniProt P08684); assay: Inhibition of CYP3A4 in human liver microsomes using […] as substrate preincubated for 5 mins followed by NADPH addition and measured after 5 mins by LC/MS analysis; format: ADME, Microsome
Chain of Cytochrome P450 3A4 (P08684 whole entry): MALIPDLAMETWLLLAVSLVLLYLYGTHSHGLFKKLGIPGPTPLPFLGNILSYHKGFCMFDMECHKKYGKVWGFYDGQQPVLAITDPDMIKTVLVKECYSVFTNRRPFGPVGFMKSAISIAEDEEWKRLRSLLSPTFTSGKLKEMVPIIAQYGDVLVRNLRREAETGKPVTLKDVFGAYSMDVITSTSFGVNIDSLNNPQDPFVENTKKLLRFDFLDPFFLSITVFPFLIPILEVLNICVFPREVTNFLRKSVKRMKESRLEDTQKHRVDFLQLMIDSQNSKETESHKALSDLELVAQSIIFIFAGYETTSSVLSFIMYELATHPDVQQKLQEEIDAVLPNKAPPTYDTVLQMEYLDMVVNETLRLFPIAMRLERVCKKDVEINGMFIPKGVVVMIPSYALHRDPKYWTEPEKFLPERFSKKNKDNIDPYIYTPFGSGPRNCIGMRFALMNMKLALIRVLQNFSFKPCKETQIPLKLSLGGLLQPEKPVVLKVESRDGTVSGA

[3] = Plasma protein binding in human at 1 uM after 5 hrs by equilibrium dialysis based LC-MS/MS analysis; format: ADME, cell-free
Summary of the method: (§1)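 Equilibrium dialysis of pooled plasma of each species spiked at 1 μM against 0.1 M sodium phosphate, pH 7.4. 5 h at 37 °C with shaking at 60 rpm. Both sides matrix-matched, ACN/IS quench, LC/MS. % bound = 100 − (buffer/plasma peak-area ratio × 100); recovery also calculated. Warfarin as reference.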

VCaP = assay: Downregulation of KLK3 gene expression in human VCaP cells incubated for 24 hrs by qRT-PCR analysis; format: functional, cell-based; details: dose 0.03-30 nM
Summary of the method: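 LNCaP cells (RPMI 1640) or VCaP cells (DMEM Glutamax), both with 10% FBS, treated for 24 h. KLK3 mRNA measured by qRT-PCR and calculated by the comparative CT method against GAPDH and vehicle.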

[4] = Plasma protein binding in mouse at 1 uM after 5 hrs by equilibrium dialysis based LC-MS/MS analysis; format: ADME, cell-free
Summary of the method: as §1

Cytochrome P450 2D6 = Cytochrome P450 2D6 (Homo sapiens, UniProt P10635); assay: Inhibition of CYP2D6 in human liver microsomes preincubated for 5 mins followed by NADPH addition and measured after 10 mins by LC/MS analysis; format: ADME, Microsome
Chain of Cytochrome P450 2D6 (P10635 whole entry): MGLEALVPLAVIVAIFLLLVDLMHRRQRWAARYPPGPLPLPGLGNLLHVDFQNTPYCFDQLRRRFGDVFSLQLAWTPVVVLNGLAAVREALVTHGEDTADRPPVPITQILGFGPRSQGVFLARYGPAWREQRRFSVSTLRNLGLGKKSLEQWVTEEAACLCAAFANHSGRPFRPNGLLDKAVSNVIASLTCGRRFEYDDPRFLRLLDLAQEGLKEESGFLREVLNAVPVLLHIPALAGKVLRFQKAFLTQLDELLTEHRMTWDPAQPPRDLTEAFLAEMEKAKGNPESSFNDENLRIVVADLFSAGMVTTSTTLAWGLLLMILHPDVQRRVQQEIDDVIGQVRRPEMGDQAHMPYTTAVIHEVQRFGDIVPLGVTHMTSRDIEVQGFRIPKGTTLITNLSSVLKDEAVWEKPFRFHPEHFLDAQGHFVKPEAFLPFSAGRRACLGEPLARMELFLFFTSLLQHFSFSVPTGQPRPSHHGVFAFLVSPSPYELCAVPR

[5] = Downregulation of KLK3 gene expression in human VCaP cells at 1 nM incubated for 24 hrs by qRT-PCR analysis; format: functional
Summary of the method: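 VCaP cells (ATCC) grown in DMEM with Glutamax plus 10% FBS at 37 °C, 5% CO2. Cells treated 24 h; KLK3 mRNA measured by qRT-PCR, expression by comparative CT method, normalised to GAPDH (ΔCT) and then to vehicle control (ΔΔCT).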

[6] = Half life in Sprague-Dawley rat at 1 mg/kg, iv measured upto 24 hrs by LC-MS/MS analysis; format: ADME, organism-based; details: in vivo
Summary of the method: (§2)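 Male ICR mice (2 mg/kg), male SD rats (1 mg/kg) or male Beagle dogs (1 mg/kg) given a single intravenous dose in 10% PEG400 + 90% PBS adjusted to pH 8.0 with NaOH.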

[7] = Clearance in Sprague-Dawley rat at 1 mg/kg, iv measured upto 24 hrs by LC-MS/MS analysis; format: ADME, organism-based; details: in vivo
Summary of the method: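 Male Sprague Dawley rats received a single intravenous dose of 1 mg/kg, formulated in 10% PEG400 + 90% PBS adjusted to pH 8.0 with 0.5 N NaOH.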

[8] = Half life in Sprague-Dawley rat at 10 mg/kg, po measured up to 24 hrs by LC-MS/MS analysis; format: ADME, organism-based; details: in vivo
Summary of the method: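 Male SD rats given a single oral dose of 10 mg/kg in 5% DMSO + 10% Solutol + 85% saline.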

[9] = AUC(0 to t) in Sprague-Dawley rat at 1 mg/kg, iv measured upto 24 hrs by LC-MS/MS analysis; format: ADME, organism-based; set-up: time < 24 hrs, dose 1 mg/kg, route iv; details: in vivo
Summary of the method: as §2

Cytochrome P450 2C19 = Cytochrome P450 2C19 (Homo sapiens, UniProt P33261); assay: Inhibition of CYP2C19 in human liver microsomes preincubated for 5 mins followed by NADPH addition and measured after 10 mins by LC/MS analysis; format: ADME, Microsome
Chain of Cytochrome P450 2C19 (P33261 whole entry): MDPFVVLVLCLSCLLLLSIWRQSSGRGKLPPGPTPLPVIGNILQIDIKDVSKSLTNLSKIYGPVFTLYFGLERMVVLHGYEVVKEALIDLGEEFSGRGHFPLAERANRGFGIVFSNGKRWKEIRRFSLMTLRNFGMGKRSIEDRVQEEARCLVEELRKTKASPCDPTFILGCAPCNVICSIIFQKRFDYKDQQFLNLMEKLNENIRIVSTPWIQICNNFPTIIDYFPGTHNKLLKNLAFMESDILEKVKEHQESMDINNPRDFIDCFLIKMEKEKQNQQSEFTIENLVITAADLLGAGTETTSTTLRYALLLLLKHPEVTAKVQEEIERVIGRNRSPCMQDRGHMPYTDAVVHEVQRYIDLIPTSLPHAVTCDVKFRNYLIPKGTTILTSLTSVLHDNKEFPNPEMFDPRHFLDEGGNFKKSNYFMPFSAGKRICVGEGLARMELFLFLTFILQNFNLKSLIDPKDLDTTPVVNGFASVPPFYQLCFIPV

[10] = Drug concentration in ICR mouse plasma at 10 mg/kg, po measured after 24 hrs; format: ADME, organism-based
Summary of the method: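 Mice given a single 10 mg/kg dose by oral gavage, 3 mice per time point. Plasma drug levels measured at 1, 3, 6 and 24 h; mean ± SD reported.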

[11] = Volume of distribution at steady state in Sprague-Dawley rat at 1 mg/kg, iv measured upto 24 hrs by LC-MS/MS analysis; format: ADME, organism-based; details: in vivo
LNCaP = assay: Induction of androgen receptor degradation in human LNCaP cells at 100 nM pretreated with MLN4924 for 2 hrs followed by compound addition and 3 hrs by Western blot analysis; format: functional, cell-based; details: time 5.0 hrs
Summary of the method: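 LNCaP or VCaP cells pretreated 2 h with DMSO, ARi-12 (10 μM), thalidomide (10 μM), MG-132 (3 μM) or MLN4924 (0.5 μM), then given degrader at 100 nM for 3 h. AR measured by Western blot with GAPDH as loading control.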

Cytochrome P450 2C9 = Cytochrome P450 2C9 (Homo sapiens, UniProt P11712); assay: Inhibition of CYP2C9 in human liver microsomes preincubated for 5 mins followed by NADPH addition and measured after 10 mins by LC/MS analysis; format: ADME, Microsome
Chain of Cytochrome P450 2C9 (P11712 whole entry): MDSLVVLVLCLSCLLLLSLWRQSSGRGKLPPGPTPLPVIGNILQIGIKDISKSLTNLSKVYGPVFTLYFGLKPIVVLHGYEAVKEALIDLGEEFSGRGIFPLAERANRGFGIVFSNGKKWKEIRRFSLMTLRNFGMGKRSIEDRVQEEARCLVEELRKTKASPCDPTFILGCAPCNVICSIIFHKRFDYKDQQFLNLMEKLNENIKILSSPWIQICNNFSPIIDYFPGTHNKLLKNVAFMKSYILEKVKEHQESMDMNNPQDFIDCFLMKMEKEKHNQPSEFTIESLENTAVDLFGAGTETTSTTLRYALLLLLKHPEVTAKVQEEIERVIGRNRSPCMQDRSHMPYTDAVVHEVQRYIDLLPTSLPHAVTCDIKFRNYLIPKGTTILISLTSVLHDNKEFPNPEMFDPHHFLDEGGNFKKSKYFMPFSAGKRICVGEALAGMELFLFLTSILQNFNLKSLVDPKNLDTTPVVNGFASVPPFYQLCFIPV

[12] = Metabolic stability in dog plasma assessed as half life at 1 uM measured upto 120 mins by LC-MS/MS analysis; format: ADME, cell-free, Canis lupus familiaris; details: 2 h
Summary of the method: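 Compound at 1 μM final in pre-warmed plasma of each species, 37 °C for up to 2 h. ACN/IS quench at 0, 5, 15, 30, 60 and 120 min; LC/MS. Procaine as reference (benfluorex for rat). t1/2 = 0.693/slope of ln(fraction remaining) versus time.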

[13] = AUC(0 to t) in ICR mouse at 2 mg/kg, iv measured upto 24 hrs by LC-MS/MS analysis; format: ADME, organism-based; set-up: time < 24 hrs, dose 2 mg/kg, route iv; details: in vivo
Summary of the method: as §2

Mus musculus = assay: In vivo induction of androgen receptor degradation in human VCaP cells xenografted in CB17 SCID mouse at 12.5 mg/kg, po measured upto 24 hrs by […] analysis; format: functional, organism-based
[14] = Drug concentration in CB17 SCID mouse tumor xenografted with human VCaP cells at 12.5 mg/kg, po measured after 6 hrs by LC-MS/MS analysis; format: ADME, organism-based, Neoplasm; details: read-out: Ct
Summary of the method: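 SCID mice bearing one VCaP tumour each given a single oral 12.5 mg/kg dose in 100% PEG200. Plasma and tumour tissue collected at 6 and 24 h, 3 mice per time point. Values are mean ± SD.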

Which results are given for `C[C@H]1CC2(CCN(c3ccc(C(=O)N4CCN(C5CN(c6ccc7c(c6)C(=O)N(C6CCC(=O)NC6=O)C7=O)C5)CC4)cc3)CC2)CN1c1ccc(C#N)c(Cl)c1` (stereo partly specified)?
Activity [1]: > 95%; t1/2 [2]: > 2 h; IC50 (Cytochrome P450 3A4): > 10 µM; PPB [3]: 99.1%; Activity (VCaP): Dose-Dependent Effect; PPB [4]: 99.2%; IC50 (Cytochrome P450 2D6): > 10 µM; Activity [5]: 51%; t1/2 [6]: 2.1 h; clearance [7]: 10.2 mL/min/kg; t1/2 [8]: 3.9 h; AUCt [9]: 1560 ng·h/mL; IC50 (Cytochrome P450 2C19): > 10 µM; concentration at 24 h [10]: 77 ng/mL; Vdss [11]: 1.3 L/kg; Activity (LNCaP): inactive; IC50 (Cytochrome P450 2C9): > 10 µM; t1/2 [12]: > 2 h; AUCt [13]: 8850 ng·h/mL; Activity (Mus musculus): Active; concentration at 6 h [14]: 946 ng/mL

Reference: ChEMBL document CHEMBL5331127, “Discovery of ARD-2051 as a Potent and Orally Efficacious Proteolysis Targeting Chimera (PROTAC) Degrader of Androgen Receptor for the Treatment of Advanced Prostate Cancer” (J Med Chem, 2023)
